Ecoli WT expand: growth inhibitors of wild-type E. coli, primary screen, strain BW25113, expanded library, OD600; OD600 absorbance; growth inhibition, % at 100 µM; 0.15% of 98,000 active; AID 710, 2007;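 active = growth inhibition above about 50% at one test dose, limit read from the data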;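 note: growth measured after 20 h incubation at 37 °C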
tolC growth inh: growth inhibitors of E. coli tolC mutant, primary screen, strain BW25113 ΔtolC::kan, 384-well | OD615 | growth inhibition, % at 10 µM (by protocol) | 2.2% of 65,000 active;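 active = growth inhibition at or above a cutoff equal to the mean over every tested compound plus 3 SD, cut at about 60% in these data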;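 note: growth measured after 20 h incubation at 37 °C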
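Test system: E. coli BW25113 ΔtolC::kan bacteria | Medium: Kanamycin-containing LB broth (50 µg/mL) | Dosing: One dose of 10 µM final | Times: 20 h incubation with compound, 37 °C | Detection: Optical density read at 615 nm | Read-out basis: Percent growth inhibition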
PostGolgi yeast: phenotypic screen on post-Golgi transport, primary screen; post-Golgi transport phenotypic cell assay; inhibition, % at 10 µM; 0.9% of 98,000 active;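 note: yeast cells grown in 1536-well plates; yeast grown about 18 h at 30C before absorbance read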
PLAP act: PLAP enzyme activators, biochemical, luminescence, HTS | purified PLAP enzyme, luminescent substrate read-out; active compounds read high | AID 696, 2007 | 1.2% of 96,000 active | activation fold at 20 µM | Alkaline phosphatase, placental type (Homo sapiens), P05187; in the data active = activation fold above about 2
Target sequence (P05187 whole entry, looked up): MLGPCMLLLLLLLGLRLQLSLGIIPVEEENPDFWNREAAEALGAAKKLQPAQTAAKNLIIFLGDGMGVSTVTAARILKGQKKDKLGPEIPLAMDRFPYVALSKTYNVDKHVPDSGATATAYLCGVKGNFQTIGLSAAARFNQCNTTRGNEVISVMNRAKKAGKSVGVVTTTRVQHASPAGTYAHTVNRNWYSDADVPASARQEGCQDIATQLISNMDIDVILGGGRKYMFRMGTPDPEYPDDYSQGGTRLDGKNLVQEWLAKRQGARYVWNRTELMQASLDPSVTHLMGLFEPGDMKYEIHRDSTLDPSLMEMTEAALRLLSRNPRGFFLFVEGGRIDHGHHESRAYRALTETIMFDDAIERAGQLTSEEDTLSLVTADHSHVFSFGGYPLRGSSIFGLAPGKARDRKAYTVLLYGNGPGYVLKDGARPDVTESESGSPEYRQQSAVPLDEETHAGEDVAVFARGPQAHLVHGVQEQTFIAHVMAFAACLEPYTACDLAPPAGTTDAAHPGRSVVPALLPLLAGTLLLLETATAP
PostGolgi ctrl: growth inhibition of yeast control strain, primary screen, counter-screen for post-Golgi transport modulator project | efflux-deficient yeast background strain, growth absorbance A615, 16 h | inhibition, % at 10 µM | AID 738, 2007 | 5% of 98,000 active
* marks the source's active call; other numbers are inactive results; / = not tested or not shown. Only some compounds are listed: those with a hit (about 7.2% of all), similar ones and a draw of the others. Cut-off read from the data, not from the text of the source, unless noted: active = inhibition above about 30%; inactive = the rest.

SMILES	Ecoli WT expand	tolC growth inh	PostGolgi yeast	PLAP act	PostGolgi ctrl
O=c1[nH]c(SCc2n[nH]c(=S)n2-c2ccccc2)nc2sc3c(c12)CCC3	6.0	/	1.5	0.8	15.2
COc1cc(/C=N\Nc2nc3ccccc3[nH]2)cc(OC)c1OC	-2.0	/	7.9	1.5	-0.7
CCN1C(=O)S/C(=C\c2ccc(N3CCOCC3)cc2C)C1=O	-4.0	/	8.3	1	35.3*
CCn1c(SCC(=O)Nc2nc(C)c(C(=O)OC)s2)nnc1C(C)C	3.0	-9.8	-8.2	1.3	15.1
O=c1cc(-c2c(F)c(F)c(F)c(F)c2F)oc2c(F)c(F)c(F)c(F)c12	-1.0	2.1	54.0*	0.9	64.4*
Cc1csc(-c2cnn(-c3ccccc3)c2NC(=O)c2cccc(C(F)(F)F)c2)n1	-1.0	/	25.4	1.1	34.4*
Cc1ccc2[nH]c3c(c2c1)CCc1cn[nH]c1-3	39.0	100.0*	-2.5	1	63.0*
COc1cc(-c2nnc3sc(-c4ccccn4)nn23)cc(OC)c1OC	/	11.0	/	/	/
CCc1nc(N2CCC(C)CC2)c2oc3ccccc3c2n1	2.0	100.0*	-5.0	1.3	25.9
CCOc1ccc(-c2nc(CSc3nnc(C)s3)cs2)cc1OC	8.0	/	-11.5	2.1*	11.8
COC(=O)c1sc(N2C(=O)C(O)=C(C(=O)c3ccc(C)o3)C2c2ccc(F)cc2)nc1C (centres undefined)	-8.0	65.0*	-4.1	1.1	14.7
Cc1cc(OCC(=O)Nc2ccc(F)c(F)c2)nc(C(C)C)n1	-4.0	/	-4.5	0.8	-1.4
CCOc1cc(C(=O)N(C)c2ccccc2)cc(OCC)c1OCC	3.0	6.3	7.2	1.5	2.4
Cc1nn(Cc2c(F)c(F)c(F)c(F)c2F)c(C)c1NC(=O)c1ccc(COc2ccccc2Cl)o1	-16.0	/	-3.8	1.4	80.1*
CCOc1ccc(-c2nc(CSc3nncs3)cs2)cc1OC	3.0	44.9	4.1	1.2	7.4
O=C(OCc1cc2ccccc2[nH]c1=O)C1CCCCC1	1.0	15.7	30.4*	1	13.3
O=C(CSc1nnc(CCc2nc3ccccc3[nH]2)n1-c1ccccc1)NCc1ccco1	2.0	-4.4	-1.9	2*	1.0
CC(=O)O/N=C/c1c(N2CCOCC2)n(C)c2ccccc12	12.0	/	26.4	1.1	10.3
Cc1cccc(C)c1NC(=O)c1ccc(-c2ccc(Cl)cc2Cl)o1	-4.0	/	-6.3	0.9	45.8*
Cc1ccc(/C=C(\C#N)c2nc3ccccc3[nH]2)s1	-5.0	/	-5.2	0.9	27.2
Cn1c(C(=O)N2CCN(c3nc4ccccc4s3)CC2)cc2sccc21	2.0	-6.6	-9.3	1	45.1*
O=C1c2[nH]nc(-c3ccccc3O)c2C(c2ccccc2)N1Cc1ccco1 (centres undefined)	6.0	98.3*	0.6	1.5	38.3*
COc1ccc(CCNC(=O)COc2ccc(S(=O)(=O)NC(C)C)cc2Cl)cc1OC	2.0	/	-1.6	1.2	3.3
Cn1c(SCC(=O)c2ccc(F)cc2)nnc1-c1cnccn1	-4.0	-11.7	5.5	1	39.0*
CCCCOC(=O)C1Cc2ccccc2C(=O)O1 (centres undefined)	-2.0	1.5	3.5	0.9	6.3
SMILES	Ecoli WT expand	tolC growth inh	PostGolgi yeast	PLAP act	PostGolgi ctrl
COc1ccc(-c2cc(-c3cc(OC)ccc3O)[nH]n2)cc1	22.0	/	-2.4	2.3*	27.5
O=S(=O)(c1cc(Cl)ccc1Cl)N1CC2CCCN2c2ccc(C(F)(F)F)cc21 (centres undefined)	-10.0	/	-4.1	0.9	9.9
CCCS(=O)(=O)N1CCN(C(=O)c2cc(OC)cc(OC)c2)CC1	4.0	-26.3	-4.9	1.1	-1.4
CCOc1ccccc1C1CC(c2ccc(Br)cc2)Nc2nc(N)nn21 (centres undefined)	8.0	28.0	-1.6	1.7	1.0
CN(C(=O)/C(N=Nc1cccc(C(F)(F)F)c1)=C(\O)C(F)(F)F)c1ccccc1	7.0	/	3.9	1.2	37.6*
COC(=O)c1ccc2c(=O)n(Cc3ccc4c(c3)OCO4)c(SCC(=O)N3CCCC3)nc2c1	/	0.8	/	/	/
CC(C)N1CC(C(=O)Nc2nc3ccccc3s2)CC1=O (centres undefined)	-3.0	1.0	1.6	1.2	3.6
CCOC(=O)c1c(NC(=O)CSc2nc3cccnc3n2C)sc(C(C)=O)c1C	-1.0	18.1	-1.8	0.9	36.5*
COc1ccccc1CNc1ncnc2c1nnn2Cc1ccccc1	0.0	7.1	18.7	0.9	19.5
CCn1nnnc1NCc1cccn1C	8.0	-27.3	6.4	0.8	2.9
OC(Cn1cncn1)c1ccc(Cl)cc1Cl (centres undefined)	9.0	-13.7	77.7*	1.2	40.1*
Cc1nn(CC(=O)NCc2cccc3ccccc23)c(=O)c2ccccc12	2.0	/	-1.9	0.8	18.1
O=C(Cc1ccc(Cl)cc1)Nc1ccc(N2CCN(C(=O)c3ccco3)CC2)cc1	2.0	9.4	-3.7	1.2	43.3*
CC1CCN(C(=O)Nc2ccc3nsnc3c2)CC1	9.0	/	16.3	1	3.1
Cc1ccc(C2CC(c3cccs3)=NN2C(=O)c2ccc(Br)o2)cc1 (centres undefined)	-26.0	/	93.0*	1.1	83.2*
Cc1noc(C)c1COc1ccc(C(=O)OCC(=O)NC2CCCCC2C)cc1 (centres undefined)	-2.0	/	1.6	1	4.0
O=C(C#Cc1cccc([N+](=O)[O-])c1)c1ccccc1	-5.0	/	91.3*	1	64.1*
Cc1cc2ncn(CCOc3ccccc3C#N)c2cc1C	13.0	34.4	14.4	1.1	22.9
O=S(=O)(Nc1ccc(O)c(Sc2nc3ccccc3s2)c1)c1ccc(Cl)cc1	-15.0	/	36.6*	0.9	28.0
O=C(/C=C/c1ccccc1Cl)NC(=S)Nc1ccccc1C(=O)NC1CCCCC1	-1.0	/	1.8	0.9	10.8
Cc1ccc(Cn2ccc(NC(=O)c3cc(CC(C)C)on3)n2)cc1	-6.0	72.0*	-4.4	0.9	10.8
Cc1nc2c(C(=O)NCc3ccc4c(c3)OCO4)cnn2c(C)c1Cc1ccc(F)cc1Cl	-9.0	/	-1.7	1.3	42.3*
O=C(NCCc1ccccc1)C1(c2ccccc2)CC1(Cl)Cl (centres undefined)	-1.0	/	5.0	1	39.0*
O=C(CSc1nc(C2CC2)nc2ccccc12)N1c2ccccc2Sc2ccc(C(F)(F)F)cc21	-4.0	/	-3.5	1.3	1.1
CN(C)c1ccc(/C=N/n2ncc3ccccc32)cc1	-4.0	61.5*	0.8	1	0.5
CCOc1ccc(C(=O)NCCn2cc(SCC(=O)Nc3cc(C)on3)c3ccccc32)cc1	5.0	-0.8	-7.5	0.8	1.1
CCc1ccc(NC(=O)CNC(=O)c2cn(-c3ccccc3OC)c(=O)c3ccccc23)cc1	-11.0	/	-3.5	2.2*	-3.0
COCCNc1nc(SCc2ccccc2)nc2sc3c(c12)CCC3	-14.0	/	1.4	1	14.9
